Data set [1] concerns the target Cytochrome P450 2C19 (Homo sapiens, UniProt P33261). Nature of the data set: Inhibition of CYP2C19 (unknown origin). Format: ADME.
Data set [2] has as its target Cytochrome P450 3A4 (Homo sapiens, UniProt P08684). As to the kind of experiment: Inhibition of CYP3A4 (unknown origin). Format: ADME.
Data set [3] in a line: Aqueous solubility of the compound at pH 7.4. Format: physicochemical. As to conditions: aqueous medium.
For data set [4], the system named is PBMC. As to the kind of experiment: Antiinflammatory activity in human PBMC assessed as inhibition of LPS-induced TNFalpha production after 20 hrs by fluorescence linked immunosorbant assay. Format: functional, cell-based.
Data set [5] can be described thus: (§1) Volume of distribution at steady state in rat at 1 mg/kg, iv. On the set-up: dose 1 mg/kg, route intravenous. As to conditions: in vivo, read-out: Vdss. It counts as ADME, organism-based.
For data set [6], the target named is Cytochrome P450 2D6 (Homo sapiens, UniProt P10635). Nature of the data set: Inhibition of CYP2D6 (unknown origin). It counts as ADME.
Data set [7] has as its system Rattus norvegicus. As to the kind of experiment: Apparent volume of distribution in rat at 1 mg/kg, iv. It counts as ADME, organism-based. On the set-up: dose 1 mg/kg, route intravenous. Conditions: in vivo. The essentials:
(§2)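 Rat pharmacokinetics were run at 1 mg/kg, given iv or by intratracheal instillation, with 2−3 animals per study.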

Data set [8] in a line: (§3) Half life in rat at 1 mg/kg, iv. On the set-up: dose 1 mg/kg, route intravenous. As to conditions: in vivo. It counts as ADME, organism-based. In short, it runs like this:
as §2

A short description of data set [9]: Lipophilicity, log D of the compound. It counts as physicochemical. Conditions: octanol/water.
The nature of data set [10]: Fraction unbound in human plasma. Format: ADME, cell-free.
The target in data set [11] is Cytochrome P450 2C9 (Homo sapiens, UniProt P11712). Nature of the data set: Inhibition of CYP2C9 (unknown origin). Format: ADME.
Data set [12] can be described thus: Clearance in rat at 1 mg/kg, iv. It counts as ADME, organism-based. On the set-up: dose 1 mg/kg, route intravenous. Conditions: in vivo. In short, it runs like this: as §2
In data set [13] the target is T1, Cytochrome P450 1A2 (Homo sapiens, UniProt P05177).
T1 sequence (P05177 whole entry): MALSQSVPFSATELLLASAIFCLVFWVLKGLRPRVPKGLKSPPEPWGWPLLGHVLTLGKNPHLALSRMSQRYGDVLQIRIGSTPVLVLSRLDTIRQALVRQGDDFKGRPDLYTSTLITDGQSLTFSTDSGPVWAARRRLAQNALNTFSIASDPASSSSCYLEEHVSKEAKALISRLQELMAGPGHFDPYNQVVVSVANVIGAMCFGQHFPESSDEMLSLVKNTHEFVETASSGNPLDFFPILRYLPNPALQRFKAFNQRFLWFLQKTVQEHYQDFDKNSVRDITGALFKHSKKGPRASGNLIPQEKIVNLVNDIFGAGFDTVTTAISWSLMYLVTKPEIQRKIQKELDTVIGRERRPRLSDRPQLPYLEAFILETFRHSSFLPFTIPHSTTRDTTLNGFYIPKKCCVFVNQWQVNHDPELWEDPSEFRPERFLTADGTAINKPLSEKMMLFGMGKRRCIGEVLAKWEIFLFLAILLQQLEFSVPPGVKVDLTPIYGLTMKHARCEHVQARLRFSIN
As to the kind of experiment: Inhibition of CYP1A2 (unknown origin). Format: ADME.

In data set [14] the target is 3',5'-cyclic-AMP phosphodiesterase 4B (Homo sapiens, UniProt Q07343). Nature of the data set: Inhibition of human recombinant PDE4B using [3H]cAMP by packard topcount scintillation counting analysis.
Data set [15] deals with Rattus norvegicus. As to the kind of experiment: Antiinflammatory activity in Sprague-Dawley rat assessed as inhibition of LPS-induced bronchoalveolar lavage neutrophils at 1 mg/ml, inhalation administered as nebulized suspension. Format: functional, organism-based. In short, it runs like this: (§4)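 Rats were given the compound as an aqueous nebulized aerosol by nose-only inhalation 30 min before LPS challenge. Dose is expressed as mg/mL nebulizer concentration. Lung neutrophilia was the readout, and terminal lung concentration (nM) was measured. Groups held 8−10 animals per treatment.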

The subject of data set [16] is Rattus norvegicus. Described as §1. It counts as ADME, organism-based. On the set-up: dose 1 mg/kg, route intravenous. Conditions: in vivo.
The subject of data set [17] is Rattus norvegicus. The description is as §3. As to conditions: in vivo. On the set-up: dose 1 mg/kg, route intravenous. It counts as ADME, organism-based. In short, it runs like this: as §2
A short description of data set [18]: Half life in rat at 1 mg/kg, it. As to conditions: in vivo, inhaled or intranasal. Format: ADME, organism-based. On the set-up: dose 1 mg/kg, route endotracheal. In short, it runs like this: as §2
In data set [19] the test system is Blood. As to the kind of experiment: tissue or blood. Conditions: Rattus norvegicus, 20 h, read-out: pIC50 (converted).
Data set [20] concerns Rattus norvegicus. As to the kind of experiment: Antiinflammatory activity in Sprague-Dawley rat assessed as inhibition of LPS-induced bronchoalveolar lavage neutrophils at 0.03 mg/ml, inhalation administered as nebulized suspension. It counts as functional, organism-based. In short, it runs like this: as §4
The test system of data set [21] is Rattus norvegicus. As to the kind of experiment: Antiinflammatory activity in Sprague-Dawley rat assessed as inhibition of LPS-induced bronchoalveolar lavage neutrophils up to 350 nM, inhalation administered as nebulized […] treated 12 hr before LPS challenge. Format: functional, organism-based. In short, it runs like this: (§5)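 Duration protocol: rats received a nose-only inhalation of nebulized aqueous compound solution 12 h before LPS challenge. Dose is expressed as mg/mL nebulizer concentration. Readout was LPS-induced pulmonary neutrophilia, with terminal lung concentration (nM) measured. Groups held 8−10 animals per treatment.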

Data set [22] has as its system Blood. As to the kind of experiment: Antiinflammatory activity in human whole blood assessed as inhibition of LPS-induced TNFalpha production after 20 hrs by ELISA. It counts as functional, tissue-based. A general note: An ELISA detects its analyte on a solid surface through an enzyme-linked reagent.
For data set [23], the system named is Rattus norvegicus. Nature of the data set: Antiinflammatory activity in Sprague-Dawley rat assessed as inhibition of LPS-induced bronchoalveolar lavage neutrophils measured as LPS duration at 0.03 to 3 mg/ml, inhalation administered as nebulized suspension. It counts as functional, organism-based. The essentials:
as §5

The subject of data set [24] is Rattus norvegicus. As to the kind of experiment: Antiinflammatory activity in Sprague-Dawley rat assessed as inhibition of LPS-induced bronchoalveolar lavage neutrophils at 0.01 to 0.1 mg/ml, inhalation administered as nebulized suspension. It counts as functional, organism-based. In short, it runs like this:
as §4

A short description of data set [25]: Intrinsic clearance in human liver microsomes. Format: ADME. Conditions: read-out: CLH. On the technique in general: Liver microsomes are vesicles of endoplasmic reticulum, rich in cytochrome P450 enzymes.
The subject of data set [26] is Rattus norvegicus. Nature of the data set: Antiinflammatory activity in Sprague-Dawley rat assessed as inhibition of LPS-induced bronchoalveolar lavage neutrophils at 145 to 5238 particles/cm'3, inhalation administered as dry powder. Format: functional, organism-based.
Data set [27] concerns Rattus norvegicus. Nature of the data set: Antiinflammatory activity in Sprague-Dawley rat assessed as inhibition of LPS-induced bronchoalveolar lavage neutrophils at lung exposure 1000 to 6000 particles/cm'3, inhalation administered as dry powder. It counts as functional, organism-based.
The test system of data set [28] is Rattus norvegicus. Nature of the data set: Antiinflammatory activity in Sprague-Dawley rat assessed as inhibition of LPS-induced bronchoalveolar lavage neutrophils at 0.03 to 3 mg/ml, inhalation administered as nebulized suspension. Format: functional, organism-based. The essentials: as §4
The nature of data set [29]: Intrinsic clearance in rat hepatocytes measured per 10^6 cells. It counts as ADME, cell-based, Hepatocyte. As to conditions: read-out: CLH.
Data set [30] can be described thus: Fraction unbound in rat plasma. It counts as ADME, cell-free.

The structures appear in SMILES notation. Converted amounts (≈) assume the structure as drawn. The source made the active and inactive calls. The rule behind the calls is not given here. Where only a bound is given, the exact number is not on record here.

Here are results for three compounds from ChEMBL document CHEMBL3286180, “Efficacious inhaled PDE4 inhibitors with low emetic potential and long duration of action for the treatment of COPD” (J Med Chem, 2014).

In general, solubility refers to how much of the substance goes into solution per volume. Broadly, the half-life is how long it takes for the measured level to halve. Low values mean rapid decline, high ones slow decline. In general, logD refers to lipophilicity at a set pH, counting ionised and neutral species. Lower therefore signals a more hydrophilic compound. One may read the fraction unbound as the share of the substance not bound to proteins or other matrix. Lower therefore signals extensive binding. What is called clearance is the volume of plasma or blood freed of the substance per unit of time. For orientation: Vdss means the apparent volume that relates the amount in the body to the concentration in plasma or blood. A lower Vdss goes with confinement near the circulation.

3',5'-cyclic-AMP phosphodiesterase 4B, sequence (Q07343 whole entry): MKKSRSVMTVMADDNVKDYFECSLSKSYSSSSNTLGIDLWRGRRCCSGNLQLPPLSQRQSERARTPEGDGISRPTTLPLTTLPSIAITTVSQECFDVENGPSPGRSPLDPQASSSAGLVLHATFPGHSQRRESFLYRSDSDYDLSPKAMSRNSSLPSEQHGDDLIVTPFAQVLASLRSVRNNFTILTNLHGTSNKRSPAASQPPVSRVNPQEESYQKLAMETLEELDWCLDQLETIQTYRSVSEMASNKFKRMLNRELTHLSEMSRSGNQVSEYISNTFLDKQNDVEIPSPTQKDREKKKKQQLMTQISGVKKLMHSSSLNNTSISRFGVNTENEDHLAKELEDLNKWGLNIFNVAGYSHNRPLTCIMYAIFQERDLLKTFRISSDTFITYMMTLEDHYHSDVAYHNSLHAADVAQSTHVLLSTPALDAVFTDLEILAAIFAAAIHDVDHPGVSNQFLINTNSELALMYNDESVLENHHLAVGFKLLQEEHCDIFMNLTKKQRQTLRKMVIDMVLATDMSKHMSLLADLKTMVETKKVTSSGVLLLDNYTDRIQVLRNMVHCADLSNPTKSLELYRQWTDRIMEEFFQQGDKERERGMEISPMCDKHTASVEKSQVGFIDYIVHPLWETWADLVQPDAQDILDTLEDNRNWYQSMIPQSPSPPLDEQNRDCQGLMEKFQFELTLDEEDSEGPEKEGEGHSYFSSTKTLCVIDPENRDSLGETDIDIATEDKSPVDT
Cytochrome P450 2C19, sequence (P33261 whole entry): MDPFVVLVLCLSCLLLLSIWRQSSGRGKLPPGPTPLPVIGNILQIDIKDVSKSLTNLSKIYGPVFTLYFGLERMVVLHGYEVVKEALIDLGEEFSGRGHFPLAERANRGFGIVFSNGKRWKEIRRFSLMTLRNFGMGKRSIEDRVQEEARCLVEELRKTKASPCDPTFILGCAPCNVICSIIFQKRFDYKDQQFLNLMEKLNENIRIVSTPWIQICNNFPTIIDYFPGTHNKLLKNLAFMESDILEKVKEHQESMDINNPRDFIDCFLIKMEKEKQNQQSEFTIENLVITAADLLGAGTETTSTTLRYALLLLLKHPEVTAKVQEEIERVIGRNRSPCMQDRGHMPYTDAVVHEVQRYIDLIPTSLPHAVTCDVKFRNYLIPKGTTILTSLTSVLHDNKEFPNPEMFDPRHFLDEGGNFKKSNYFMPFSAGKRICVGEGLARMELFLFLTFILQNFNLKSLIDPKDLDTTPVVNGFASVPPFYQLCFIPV
Cytochrome P450 3A4, sequence (P08684 whole entry): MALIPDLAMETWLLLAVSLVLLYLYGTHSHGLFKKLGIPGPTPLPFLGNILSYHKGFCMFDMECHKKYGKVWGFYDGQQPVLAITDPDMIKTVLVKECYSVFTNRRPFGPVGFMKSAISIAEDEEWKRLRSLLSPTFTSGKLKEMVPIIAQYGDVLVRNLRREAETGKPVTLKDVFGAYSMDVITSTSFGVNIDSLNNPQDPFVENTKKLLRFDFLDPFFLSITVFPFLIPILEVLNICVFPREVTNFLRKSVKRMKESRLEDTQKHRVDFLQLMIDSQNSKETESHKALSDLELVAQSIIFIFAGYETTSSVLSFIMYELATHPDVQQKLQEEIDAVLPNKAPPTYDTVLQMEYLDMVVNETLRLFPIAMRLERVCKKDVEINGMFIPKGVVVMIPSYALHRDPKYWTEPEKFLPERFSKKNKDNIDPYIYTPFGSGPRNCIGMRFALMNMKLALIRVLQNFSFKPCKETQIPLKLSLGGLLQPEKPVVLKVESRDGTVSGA
Cytochrome P450 2C9, sequence (P11712 whole entry): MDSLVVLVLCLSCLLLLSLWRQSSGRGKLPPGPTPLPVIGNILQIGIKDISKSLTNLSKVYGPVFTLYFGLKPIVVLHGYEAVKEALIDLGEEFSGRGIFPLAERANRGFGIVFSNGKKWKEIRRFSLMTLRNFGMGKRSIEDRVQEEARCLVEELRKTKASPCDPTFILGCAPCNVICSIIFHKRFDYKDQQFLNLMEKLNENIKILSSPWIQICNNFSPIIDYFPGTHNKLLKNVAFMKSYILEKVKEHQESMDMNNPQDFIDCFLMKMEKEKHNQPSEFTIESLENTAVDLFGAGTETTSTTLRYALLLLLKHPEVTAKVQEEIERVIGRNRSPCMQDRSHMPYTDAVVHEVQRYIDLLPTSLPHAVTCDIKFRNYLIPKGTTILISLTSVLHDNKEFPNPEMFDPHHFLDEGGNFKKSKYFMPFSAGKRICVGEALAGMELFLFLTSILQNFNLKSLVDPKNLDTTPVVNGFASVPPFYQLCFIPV
Cytochrome P450 2D6, sequence (P10635 whole entry): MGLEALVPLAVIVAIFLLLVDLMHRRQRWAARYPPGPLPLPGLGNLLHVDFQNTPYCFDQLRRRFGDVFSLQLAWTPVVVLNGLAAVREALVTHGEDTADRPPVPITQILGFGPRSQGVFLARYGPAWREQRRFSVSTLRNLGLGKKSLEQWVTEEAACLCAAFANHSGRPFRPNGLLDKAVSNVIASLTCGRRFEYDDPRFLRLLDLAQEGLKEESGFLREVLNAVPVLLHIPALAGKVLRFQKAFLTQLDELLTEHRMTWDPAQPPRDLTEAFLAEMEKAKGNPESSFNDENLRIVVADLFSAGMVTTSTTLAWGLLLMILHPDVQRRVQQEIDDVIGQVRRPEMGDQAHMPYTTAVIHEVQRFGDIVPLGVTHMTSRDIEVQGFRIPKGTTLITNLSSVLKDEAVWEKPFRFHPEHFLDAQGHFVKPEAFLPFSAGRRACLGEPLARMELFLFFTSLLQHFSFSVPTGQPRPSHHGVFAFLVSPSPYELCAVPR

With `Cc1cccc2nc(C(=O)N[C@H]3CC[C@@H](NC(=O)c4cc(F)cnc4Oc4cccc(-c5ccc(CN6CCC(N7CCCC7)CC6)cc5)c4)CC3)cn12`, the IC50 in data set [1] was greater than 1000 nM; in data set [2] it was greater than 1000 nM; in data set [4], 0.251 nM; in data set [6], greater than 1000 nM; in data set [11] it was greater than 1000 nM; in [13] it was greater than 1000 nM. The IC50 in data set [14] is 0.0398 nM. Besides, the solubility in [3] is greater than 1400 µM. Moreover, in data set [5], the Vd came to 60 L/kg. In addition, the Vz/F in [7] was determined as 80 L/kg. The half-life in data set [8] is 720 min. This compound showed a logD in data set [9] of 3.2. This compound displayed a fraction unbound in data set [10] of 0.02. For the same compound, the clearance in data set [12] turned out to be 79 mL/min/kg. Besides, the inhibition result in data set [15] was “Active”.

Take `COc1cccc(Nc2c(C(N)=O)cnc3c(C)cc(S(=O)(=O)c4cccc(C(=O)N(C)C)c4)cc23)c1` [GSK-256066]: the concentration in solution in [3] (solubility) was 1.2 µM (≈ 0.622 µg/mL). Also, the IC50 in [4] is 0.00316 nM; in [19] it was 0.251 nM; in data set [22], 0.316 nM; in data set [14], less than 0.01 nM. The Vdss in [16] is 0.75 L/kg. In data set [17], this compound gave a t1/2 of 14.9 h. The same compound gave a fraction unbound in data set [10] of 0.015. Also, the half-life in data set [18] was 486 min. Moreover, the inhibition result in [20] and in data set [23] was “Active” throughout. Also, the inhibition result in data set [21] and in data set [24] was “inactive” in each case. Also, the microsomal CLint in data set [25] is greater than 150 µL/min/mg.

As for `Cc1ccc(O)c(C(=O)N[C@H]2CC[C@@H](NC(=O)c3cc(F)cnc3Oc3ccc(F)c(F)c3)CC2)c1` [UK-500001], the inhibition entry in data set [26] and in data set [27] was “Active” throughout. This compound showed a solubility in [3] of less than 1 µM. Moreover, the IC50 in data set [4] is 3.98 nM; in data set [19], 39.8 nM; in data set [14] it was 0.631 nM. Also, in data set [5], the Vd came to 22 L/kg. In data set [8], the half-life was 456 min. In data set [9], this compound showed a logD of 4.4. Moreover, the fraction unbound in data set [10] was determined as 0.0017; in data set [30] it was 0.017. The inhibition result in [28] and in data set [23] was “inactive” each time. In [12], the clearance turned out to be 97 mL/min/kg. Further, the hepatocyte CLint in data set [29] was found to be 76 µL/min/1e6 cells. Besides, in data set [25], the microsomal CLint came out at 116 µL/min/mg.
